{
  "source": "the RNAGym collection of RNA variant scans (doi:10.1002/anie.201605470)",
  "parents": {"B1": {"name": "Osa-1-4 twister ribozyme (parent)", "chain": "CCGCCUAACACUGCCAAUGCCGGUCCCAAGCCCGGAUAAAAGUGGAGGGGGCGG"}},
  "data": [
    {"variants_of": "B1", "assay": "self-cleavage, relative activity (ratio to wild type); higher = more cleavage; co-transcriptional", "method_in_brief": "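A DNA template was synthesised for a 54-nucleotide twister ribozyme from Oryza sativa, with 97 % wild-type base and 1 % of each other base at each of the 48 positions downstream of the cleavage site. The ribozyme cleaved itself co-transcriptionally during 2 h of in vitro transcription at 37 °C. Reverse transcription with a template-switching oligonucleotide, PCR amplification and deep sequencing followed, and cleavage status came from reads with or without upstream sequence. Relative activity is the fraction cleaved normalised to wild type.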", "values": [
      {"variant": "C26U G49A", "self-cleavage": 0.06},
      {"variant": "C26U G49U", "self-cleavage": 0.06},
      {"variant": "C26U G49C", "self-cleavage": 0.06},
      {"variant": "C27G G44C", "self-cleavage": 0.08},
      {"variant": "C27G G44A", "self-cleavage": 0.06},
      {"variant": "C27G G44U", "self-cleavage": 0.05},
      {"variant": "C26G G53U", "self-cleavage": 0.06},
      {"variant": "C26G G53A", "self-cleavage": 0.11},
      {"variant": "C26G G53C", "self-cleavage": 0.03},
      {"variant": "C27A C31U", "self-cleavage": 0.09},
      {"variant": "C27A C31G", "self-cleavage": 0.04},
      {"variant": "C27A C31A", "self-cleavage": 0.06},
      {"variant": "C27G U24A", "self-cleavage": 0.03},
      {"variant": "C27G U24G", "self-cleavage": 0.02},
      {"variant": "C27G U24C", "self-cleavage": 0.04},
      {"variant": "C26U G48A", "self-cleavage": 0.82},
      {"variant": "C26U G48C", "self-cleavage": 0.1},
      {"variant": "C26U G48U", "self-cleavage": 0.08},
      {"variant": "C27A G44A", "self-cleavage": 0.1},
      {"variant": "C27A G44C", "self-cleavage": 0.14},
      {"variant": "C27A G44U", "self-cleavage": 0.14},
      {"variant": "C26G G54C", "self-cleavage": 0.08},
      {"variant": "C26G G54U", "self-cleavage": 0.15},
      {"variant": "C26G G54A", "self-cleavage": 0.08},
      {"variant": "C27G G34U", "self-cleavage": 0.08},
      {"variant": "C27G G34A", "self-cleavage": 0.07},
      {"variant": "C27G G34C", "self-cleavage": 0.05},
      {"variant": "C26U C33U", "self-cleavage": 0.32},
      {"variant": "C26U C33G", "self-cleavage": 0.07},
      {"variant": "C26U C33A", "self-cleavage": 0.09},
      {"variant": "C27U G30U", "self-cleavage": 0.05},
      {"variant": "C27U G30C", "self-cleavage": 0.02},
      {"variant": "C27U G30A", "self-cleavage": 0.02},
      {"variant": "C26G U18C", "self-cleavage": 0.1},
      {"variant": "C26G U18G", "self-cleavage": 0.13},
      {"variant": "C26G U18A", "self-cleavage": 0.09},
      {"variant": "C27G G50U", "self-cleavage": 0.07},
      {"variant": "C27G G50C", "self-cleavage": 0.05},
      {"variant": "C27G G50A", "self-cleavage": 0.09},
      {"variant": "C26U G50C", "self-cleavage": 0.26},
      {"variant": "C26U G50U", "self-cleavage": 0.52},
      {"variant": "C26U G50A", "self-cleavage": 0.92},
      {"variant": "C27U C31G", "self-cleavage": 0.06},
      {"variant": "C27U C31U", "self-cleavage": 0.07},
      {"variant": "C27U C31A", "self-cleavage": 0.02},
      {"variant": "C26U G34C", "self-cleavage": 0.56},
      {"variant": "C26U G34U", "self-cleavage": 0.83},
      {"variant": "C26U G34A", "self-cleavage": 0.92},
      {"variant": "C26U G42A", "self-cleavage": 0.13},
      {"variant": "C26U G42U", "self-cleavage": 0.04},
      {"variant": "C26U G42C", "self-cleavage": 0.1},
      {"variant": "C27G G47C", "self-cleavage": 0.86},
      {"variant": "C27G G47A", "self-cleavage": 0.15},
      {"variant": "C27G G47U", "self-cleavage": 0.21},
      {"variant": "C26U G30U", "self-cleavage": 0.03},
      {"variant": "C26U G30C", "self-cleavage": 0.04},
      {"variant": "C26U G30A", "self-cleavage": 0.03},
      {"variant": "C26U G53C", "self-cleavage": 0.08},
      {"variant": "C26U G53U", "self-cleavage": 0.11},
      {"variant": "C26U G53A", "self-cleavage": 0.22},
      {"variant": "C26G U12A", "self-cleavage": 0.07},
      {"variant": "C26G U12G", "self-cleavage": 0.07},
      {"variant": "C26G U12C", "self-cleavage": 0.05},
      {"variant": "C27G G54C", "self-cleavage": 0.04},
      {"variant": "C27G G54A", "self-cleavage": 0.06},
      {"variant": "C27G G54U", "self-cleavage": 0.12},
      {"variant": "C27A G49U", "self-cleavage": 0.04},
      {"variant": "C27A G49C", "self-cleavage": 0.03},
      {"variant": "C27A G49A", "self-cleavage": 0.04},
      {"variant": "C27A G47U", "self-cleavage": 0.83},
      {"variant": "C27A G47A", "self-cleavage": 0.24},
      {"variant": "C27A G47C", "self-cleavage": 0.36},
      {"variant": "C27G G13A", "self-cleavage": 0.03},
      {"variant": "C27G G13C", "self-cleavage": 0.01},
      {"variant": "C27G G13U", "self-cleavage": 0.01},
      {"variant": "C26U C27G", "self-cleavage": 0.06},
      {"variant": "C26U C27A", "self-cleavage": 0.07},
      {"variant": "C26U C27U", "self-cleavage": 0.24},
      {"variant": "C27G G49A", "self-cleavage": 0.04},
      {"variant": "C27G G49C", "self-cleavage": 0.03},
      {"variant": "C27G G49U", "self-cleavage": 0.04},
      {"variant": "C26U C31G", "self-cleavage": 0.07},
      {"variant": "C26U C31A", "self-cleavage": 0.05},
      {"variant": "C26U C31U", "self-cleavage": 0.16},
      {"variant": "C27U", "self-cleavage": 0.33},
      {"variant": "C27A", "self-cleavage": 0.37},
      {"variant": "C27G", "self-cleavage": 0.13},
      {"variant": "C27A G53U", "self-cleavage": 0.06},
      {"variant": "C27A G53A", "self-cleavage": 0.09},
      {"variant": "C27A G53C", "self-cleavage": 0.05},
      {"variant": "C26U G47C", "self-cleavage": 0.07},
      {"variant": "C26U G47U", "self-cleavage": 0.06},
      {"variant": "C26U G47A", "self-cleavage": 0.08},
      {"variant": "C27A G35C", "self-cleavage": 0.07},
      {"variant": "C27A G35A", "self-cleavage": 0.39},
      {"variant": "C27A G35U", "self-cleavage": 0.16},
      {"variant": "C27A G22U", "self-cleavage": 0.06},
      {"variant": "C27A G22A", "self-cleavage": 0.1},
      {"variant": "C27A G22C", "self-cleavage": 0.03},
      {"variant": "C27A C32G", "self-cleavage": 0.06},
      {"variant": "C27A C32U", "self-cleavage": 0.06},
      {"variant": "C27A C32A", "self-cleavage": 0.09},
      {"variant": "C26U G19A", "self-cleavage": 0.14},
      {"variant": "C26U G19U", "self-cleavage": 0.05},
      {"variant": "C26U G19C", "self-cleavage": 0.04},
      {"variant": "C27G G48C", "self-cleavage": 0.03},
      {"variant": "C27G G48A", "self-cleavage": 0.04},
      {"variant": "C27G G48U", "self-cleavage": 0.02},
      {"variant": "C27G U12A", "self-cleavage": 0.05},
      {"variant": "C27G U12G", "self-cleavage": 0.06},
      {"variant": "C27G U12C", "self-cleavage": 0.05},
      {"variant": "C27A U43A", "self-cleavage": 0.1},
      {"variant": "C27A U43C", "self-cleavage": 0.1},
      {"variant": "C27A U43G", "self-cleavage": 0.15},
      {"variant": "C27U C33A", "self-cleavage": 0.05},
      {"variant": "C27U C33G", "self-cleavage": 0.05},
      {"variant": "C27U C33U", "self-cleavage": 0.13},
      {"variant": "C26U G45A", "self-cleavage": 0.07},
      {"variant": "C26U G45U", "self-cleavage": 0.04},
      {"variant": "C26U G45C", "self-cleavage": 0.04},
      {"variant": "C27A C52U", "self-cleavage": 0.33},
      {"variant": "C27A C52A", "self-cleavage": 0.23},
      {"variant": "C27A C52G", "self-cleavage": 0.25},
      {"variant": "C27G C9G", "self-cleavage": 0.07},
      {"variant": "C27G C9A", "self-cleavage": 0.03},
      {"variant": "C27G C9U", "self-cleavage": 0.05},
      {"variant": "C27G G45A", "self-cleavage": 0.02},
      {"variant": "C27G G45U", "self-cleavage": 0.02},
      {"variant": "C27G G45C", "self-cleavage": 0.03},
      {"variant": "C27U G19C", "self-cleavage": 0.04},
      {"variant": "C27U G19U", "self-cleavage": 0.05},
      {"variant": "C27U G19A", "self-cleavage": 0.08},
      {"variant": "C27G G19U", "self-cleavage": 0.04},
      {"variant": "C27G G19C", "self-cleavage": 0.03},
      {"variant": "C27G G19A", "self-cleavage": 0.06},
      {"variant": "C26U G13U", "self-cleavage": 0.03},
      {"variant": "C26U G13A", "self-cleavage": 0.05},
      {"variant": "C26U G13C", "self-cleavage": 0.02},
      {"variant": "C27A C33U", "self-cleavage": 0.1},
      {"variant": "C27A C33A", "self-cleavage": 0.09},
      {"variant": "C27A C33G", "self-cleavage": 0.04},
      {"variant": "C27A G19C", "self-cleavage": 0.03},
      {"variant": "C27A G19A", "self-cleavage": 0.09},
      {"variant": "C27A G19U", "self-cleavage": 0.04},
      {"variant": "C27U G34C", "self-cleavage": 0.08},
      {"variant": "C27U G34U", "self-cleavage": 0.15},
      {"variant": "C27U G34A", "self-cleavage": 0.18},
      {"variant": "C27A G45U", "self-cleavage": 0.07},
      {"variant": "C27A G45A", "self-cleavage": 0.06},
      {"variant": "C27A G45C", "self-cleavage": 0.03},
      {"variant": "C26U C32G", "self-cleavage": 0.27},
      {"variant": "C26U C32A", "self-cleavage": 0.06},
      {"variant": "C26U C32U", "self-cleavage": 0.09},
      {"variant": "C26U U12A", "self-cleavage": 0.2},
      {"variant": "C26U U12C", "self-cleavage": 0.09},
      {"variant": "C26U U12G", "self-cleavage": 0.23},
      {"variant": "C26U G35U", "self-cleavage": 0.88},
      {"variant": "C26U G35C", "self-cleavage": 0.09},
      {"variant": "C26U G35A", "self-cleavage": 0.9},
      {"variant": "C26G G48U", "self-cleavage": 0.08},
      {"variant": "C26G G48A", "self-cleavage": 0.06},
      {"variant": "C26G G48C", "self-cleavage": 0.74},
      {"variant": "C27G G53U", "self-cleavage": 0.03},
      {"variant": "C27G G53C", "self-cleavage": 0.02},
      {"variant": "C27G G53A", "self-cleavage": 0.06},
      {"variant": "C27A G23U", "self-cleavage": 0.04},
      {"variant": "C27A G23A", "self-cleavage": 0.06}
    ]}
  ]
}
